In ChEMBL document CHEMBL2163220 (J Med Chem, 2012):
Active and inactive are the calls of the source. No cut-off for these calls is given here.

Tests used:
CWR22R = assay: Cytotoxicity against human 22Rv1 cells incubated for 72 hrs by MTT assay; format: functional, cell-based; conditions: 22Rv1, 72 h
Method in brief: (§1)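 MTT assay run across a panel of prostate cancer cell lines.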

PC-3 [1] = assay: Cytotoxicity against human PC3 cells incubated for 72 hrs by MTT assay; format: functional, cell-based; conditions: PC-3, 72 h; method in brief: as §1
[2] = Cytotoxicity against human C4-2B cells incubated for 72 hrs by MTT assay; format: functional, cell-based; conditions: LNCaP C4-2B; method in brief: as §1
LNCaP [3] = assay: Cytotoxicity against human LNCAP cells incubated for 72 hrs by MTT assay; format: functional, cell-based; method in brief: as §1
[4] = molecular target: T1, Androgen receptor (Homo sapiens) (UniProt P10275); assay: Antagonist activity at androgen receptor in human LNCaP cells assessed as reduction in DHT-induced PSA expression by luciferase reporter gene assay; format: functional, cell-based
T1 sequence (whole entry): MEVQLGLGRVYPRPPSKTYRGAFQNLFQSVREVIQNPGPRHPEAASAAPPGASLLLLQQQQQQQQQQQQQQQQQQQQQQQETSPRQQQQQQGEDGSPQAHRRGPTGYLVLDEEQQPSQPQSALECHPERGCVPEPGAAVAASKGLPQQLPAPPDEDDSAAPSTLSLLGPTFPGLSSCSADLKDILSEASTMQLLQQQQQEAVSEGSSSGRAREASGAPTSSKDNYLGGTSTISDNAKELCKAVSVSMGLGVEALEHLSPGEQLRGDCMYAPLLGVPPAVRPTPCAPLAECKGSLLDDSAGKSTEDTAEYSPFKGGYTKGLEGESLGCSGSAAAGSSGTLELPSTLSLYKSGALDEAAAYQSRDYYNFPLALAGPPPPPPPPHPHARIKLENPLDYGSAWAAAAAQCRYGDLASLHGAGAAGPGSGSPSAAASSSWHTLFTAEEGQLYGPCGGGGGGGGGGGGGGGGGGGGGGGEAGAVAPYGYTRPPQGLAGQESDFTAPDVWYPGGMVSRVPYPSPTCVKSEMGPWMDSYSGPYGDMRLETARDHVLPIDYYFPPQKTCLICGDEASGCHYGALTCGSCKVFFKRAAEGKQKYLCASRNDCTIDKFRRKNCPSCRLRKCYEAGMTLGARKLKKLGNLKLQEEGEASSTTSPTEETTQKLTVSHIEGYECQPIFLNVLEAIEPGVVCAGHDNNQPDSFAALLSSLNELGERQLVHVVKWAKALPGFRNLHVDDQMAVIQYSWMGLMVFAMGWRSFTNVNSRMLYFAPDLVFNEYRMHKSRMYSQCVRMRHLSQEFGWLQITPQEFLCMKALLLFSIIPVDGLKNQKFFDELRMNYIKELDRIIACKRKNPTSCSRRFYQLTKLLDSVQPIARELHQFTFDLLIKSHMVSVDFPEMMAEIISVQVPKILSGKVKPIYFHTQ
Method in brief: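 LNCaP cells carrying a PSA-luc reporter were treated with compound at 1 and 2.5 μM in the presence of 1 nM DHT. Fold suppression was calculated relative to 1 nM DHT alone. Run in triplicate.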

[5] = molecular target: T1, Androgen receptor (Homo sapiens); assay: Antagonist activity at androgen receptor in human LNCaP cells assessed as increase in Maspin protein expression at 1 to 5 uM incubated for 24 hrs by Western blotting
[6] = molecular target: T1, Androgen receptor (Homo sapiens); assay: Antagonist activity at androgen receptor in human PC3 cells assessed as increase in Maspin promoter activity at 5 uM by luciferase reporter gene assay; format: functional, cell-based; conditions: PC-3
Method in brief: (§2)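 PC-3 cells were transfected with maspin-luc, with or without cotransfected AR. Cells were exposed to DMSO vehicle or compound at 2.5 and 5 μM. Luciferase activity was measured in triplicate.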

PC-3 [7] = assay: Effect on in Maspin expression in human PC3 cells deficient in wild type androgen receptor at 2.5 uM by luciferase reporter gene assay; format: functional, cell-based; method in brief: as §2
LNCaP [8] = assay: Induction of apoptosis in human LNCAP cells assessed as caspase-3 activation incubated for 24 hrs by Western blotting; format: functional, cell-based
Method in brief: (§3)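 LNCaP cells in complete medium were exposed to DMSO or compound at 1, 2.5 and 5 μM for 24 h. Western blot measured AR, maspin, caspase-3 activation and PARP cleavage, with β-actin as loading control.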

PC-3 [9] = assay: Effect on in Maspin expression in human PC3 cells deficient in wild type androgen receptor at 5 uM by luciferase reporter gene assay; format: functional, cell-based; method in brief: as §2
LNCaP [10] = assay: Reduction in androgen receptor protein expression in human LNCAP cells incubated for 24 hrs by Western blotting; format: functional, cell-based; method in brief: as §3
[11] = molecular target: T1, Androgen receptor (Homo sapiens); assay: Antagonist activity at androgen receptor in human LNCaP cells assessed as increase in Maspin promoter activity by luciferase reporter gene assay; format: functional, cell-based
Method in brief: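 LNCaP cells carrying a maspin promoter-luciferase reporter were treated with compound and read by luciferase activity, in triplicate.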

LNCaP [12] = assay: Induction of apoptosis in human LNCAP cells assessed as PARP cleavage activation incubated for 24 hrs by Western blotting; format: functional, cell-based; method in brief: as §3
[13] = molecular target: T1, Androgen receptor (Homo sapiens); assay: Antagonist activity at androgen receptor in human PC3 cells assessed as increase in Maspin promoter activity at 2.5 uM by luciferase reporter gene assay; format: functional, cell-based; conditions: PC-3; method in brief: as §2
PC-3 [14] = assay: Antagonist activity at androgen receptor ARv7 mutant lacking ligand binding domain expressed in human PC3 cells assessed as reduction in DHT-induced receptor transactivation at 1 uM by luciferase reporter gene assay; format: cell-based
Method in brief: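 AR-v7 (lacks LBD), MMTV-Luc and pRL-TK (Renilla) plasmids transiently transfected into PC-3 cells; cells treated with DMSO vehicle, 0.1 nM DHT, or test compound at 1 μM; transactivation read as luciferase activity (relative luciferase units).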

Row | Compound | IC50 (CWR22R) [µM] | IC50 (PC-3 [1]) [µM] | IC50 [2] [µM] | IC50 (LNCaP [3]) [µM] | Activity [4] | Activity [11] | other results
1 | Cc1coc2c1C(=O)C(=O)c1c-2ccc2c1CCC(C)C2 (stereo unspecified) | > 20 | 2.5 | 0.7 | 3.5 |  |  | 
2 | Cc1coc2c1C(=O)C(=O)c1c-2ccc2c1CCC(C)(C)C2 | 8.8 | 0.9 | 0.5 | 0.7 | Dose-dependent effect | Dose-dependent effect | Activity [5]: Active; Activity [6]: Active; Activity (PC-3 [7]): inactive; Activity (LNCaP [8]): Dose-dependent effect; Activity (PC-3 [9]): inactive; Activity (LNCaP [10]): Dose-dependent effect; Activity (LNCaP [12]): Dose-dependent effect; Activity [13]: Active
3 | Cc1coc2c1C(=O)C(=O)c1c-2ccc2c1CCCC2 | 13.5 | 1.2 | 0.1 | 0.6 | Dose-dependent effect | Dose-dependent effect | 
4 | Cc1coc2c1C(=O)C(=O)c1c-2ccc2c1CC(C)CC2 (stereo unspecified) | 8.2 | 1.9 | 0.3 | 1.7 |  |  | 
5 | Cc1coc2c1C(=O)C(=O)c1c-2ccc2c1CCCCC2 | > 20 | 6.3 | 1.8 | 3.6 |  |  | 
6 | Cc1coc2c1C(=O)C(=O)c1c-2ccc2c1CC(C)(C)CC2 | 3.2 | 3.6 | 1.2 | 3.2 | Dose-dependent effect | Dose-dependent effect | 
7 | Cc1coc2c1C(=O)C(=O)c1c-2ccc2c1CCC2(C)C | 7.5 | 2.4 | 0.4 | 1 |  |  | 
8 | Cc1coc2c1C(=O)C(=O)c1c-2ccc2c1COCC2 | 1.5 | 2.1 | 0.1 | 2.4 |  |  | 
9 | CC(O)(CS(=O)(=O)c1ccc(F)cc1)C(=O)Nc1ccc(C#N)c(C(F)(F)F)c1 (stereo unspecified) |  |  |  |  |  |  | Activity (PC-3 [14]): inactive
10 | Cc1coc2c1C(=O)C(=O)c1c-2ccc2c1CCCC2C (stereo unspecified) | 11.8 | 1.2 | 0.4 | 1.2 |  |  | 
